Data on 29 compounds can be found in ChEMBL document CHEMBL3751754, “In vitro efficacy of 2,N-bisarylated 2-ethoxyacetamides against Plasmodium falciparum” (Bioorg Med Chem Lett, 2016).

A short description of data set [1]: Bio-transformation in human liver microsomes at 25 uM after 30 mins by LC-MS analysis. The data set is classed as ADME. The conditions noted are these: read-out: Drug metabolism. In short, it runs like this:
(§1)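 Test compound at 25 µM with pooled human liver microsomes (0.5 mg/mL total protein) in 0.1 M sodium phosphate, pH 7.4. An NADPH-regenerating system was included (1.25 mM NADP+, 3.3 mM glucose-6-phosphate, 3.3 mM MgCl2). Reaction was started with glucose-6-phosphate dehydrogenase (1 unit/mL final). Parent remaining at various time points was measured by LC-MS. Half-life assumed first-order decay; values from one experiment.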
(In general: Liver microsomes are a subcellular fraction often used to study metabolism.)

Data set [2] in a line: Half life in human liver microsomes at 25 uM by LC-MS analysis. The format is ADME. In short, it runs like this: as §1
Data set [3] relates to Plasmodium falciparum. As to the kind of experiment: Resistant index, ratio of IC50 for chloroquine, quinine and pyrimethamine-resistant Plasmodium falciparum W2 to IC50 for mefloquine-resistant Plasmodium falciparum D6. The data set is classed as functional. The procedure, abridged: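 Index is W2 IC50 divided by D6 IC50. Each IC50 is from inhibition of [3H]hypoxanthine uptake in a single experiment.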

For data set [4], the system named is Plasmodium falciparum. Kind of data set: Antiplasmodial activity against mefloquine-resistant Plasmodium falciparum D6 assessed as inhibition of [3H]-hypoxanthine uptake after 48 hrs by liquid scintillation counting analysis. The data set is classed as functional, organism-based. In short, it runs like this:
(§2)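 IC50 from inhibition of [3H]hypoxanthine uptake by P. falciparum W2 or D6 parasites. Values come from a single experiment.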

Data set [5] has as its system Plasmodium falciparum. As to the kind of experiment: Antiplasmodial activity against chloroquine, quinine and pyrimethamine-resistant Plasmodium falciparum W2 assessed as inhibition of [3H]-hypoxanthine uptake after 48 hrs by liquid scintillation counting analysis. The data set is classed as functional, organism-based. The procedure, abridged:
as §2

Data set [6] in a line: Half life in mouse liver microsomes at 25 uM by LC-MS analysis. The format is ADME.

In the case of `O=C(/C=C/c1cnc2ccccc2c1)c1cc(Cl)ccc1Cl`, the metabolised at 0.5 h, 25 µM in data set [1] was determined as 100%.

In the case of `O=C(/C=C/c1ccnc2ccccc12)c1ccc(Cl)c(Cl)c1`, in data set [1], the metabolised at 0.5 h, 25 µM came out at 100%.

Consider `CCOC(C(=O)Nc1ccc(Cl)cc1Cl)c1cnc2ccccc2c1` (stereo not drawn), for which the half-life at 25 µM in data set [2] and in data set [6] was greater than 60 min throughout. In addition, the “Ratio IC50” value in the data set with Plasmodium falciparum [3] is given as 0.43. The half-inhibitory concentration (IC50) – broadly, the concentration needed to halve the response being measured – with Plasmodium falciparum [4] is 4.5 µM; with Plasmodium falciparum [5], 2 µM.

As to `CCOC(C(=O)Nc1cccc2ncccc12)c1ccc(Cl)c(Cl)c1` (stereo not drawn), the IC50 in the data set with Plasmodium falciparum [4] and with Plasmodium falciparum [5] was greater than 27 µM throughout.

As to `CCOC(C(=O)Nc1ccc2ncccc2c1)c1ccc(Cl)cc1Cl` (stereo not drawn), in the data set on Plasmodium falciparum [3], the “Ratio IC50” value came to 0.92. Besides, the IC50 with Plasmodium falciparum [4] was found to be 15 µM; in the data set with Plasmodium falciparum [5], 14 µM.

As for `CCOC(C(=O)Nc1ccnc2ccccc12)c1ccc(Cl)cc1Cl` (stereo not drawn), the “Ratio IC50” value in the data set on Plasmodium falciparum [3] worked out at 1. In addition, the IC50 in the data set on Plasmodium falciparum [4] is 14 µM; in the data set on Plasmodium falciparum [5], 15 µM.

With `CCOC(C(=O)Nc1cc(Cl)ccc1Cl)c1ccnc2ccccc12` (stereo not drawn), the “Ratio IC50” value in the data set with Plasmodium falciparum [3] came to 1. Further, the values for the IC50 in the data set with Plasmodium falciparum [4] and in the data set on Plasmodium falciparum [5] were 14 µM and 15 µM, respectively.

Turning to `CCOC(C(=O)Nc1cnc2ccccc2c1)c1ccc(Cl)c(Cl)c1` (stereo not drawn), the IC50 with Plasmodium falciparum [4] was determined as 13 µM; in the data set with Plasmodium falciparum [5], 5.9 µM.

For `CCOC(C(=O)Nc1ccc(Cl)c(Cl)c1)c1ccnc2ccccc12` (stereo not drawn), the “Ratio IC50” value in the data set with Plasmodium falciparum [3] is listed as 0.8. In addition, the half-inhibitory concentration (IC50) in the data set on Plasmodium falciparum [4] was determined as 15 µM; with Plasmodium falciparum [5], 12 µM.

In the case of `CCOC(C(=O)Nc1ccnc2ccccc12)c1cc(Cl)ccc1Cl` (stereo not drawn), the “Ratio IC50” value in the data set on Plasmodium falciparum [3] is 1.2. The IC50 stood at 12 µM in the data set with Plasmodium falciparum [4] and 14 µM in the data set with Plasmodium falciparum [5].

`CCOC(C(=O)Nc1cccc2cccnc12)c1ccc(Cl)c(Cl)c1` (stereo not drawn): the “Ratio IC50” value with Plasmodium falciparum [3] is 0.84. The IC50 worked out at 20 µM in the data set with Plasmodium falciparum [4] and 16 µM in the data set on Plasmodium falciparum [5].

Consider `CCOC(C(=O)Nc1cccc2ncccc12)c1ccc(Cl)cc1Cl` (stereo not drawn), for which the IC50 in the data set with Plasmodium falciparum [4] and with Plasmodium falciparum [5] was greater than 27 µM each time.

Turning to `CCOC(C(=O)Nc1ccc(Cl)c(Cl)c1)c1cnc2ccccc2c1` (stereo not drawn), the “Ratio IC50” value in the data set on Plasmodium falciparum [3] is 0.71. Also, the values for the IC50 in the data set on Plasmodium falciparum [4] and with Plasmodium falciparum [5] were 18 µM and 13 µM, respectively.

For `CCOC(C(=O)Nc1ccc2ccccc2n1)c1ccc(Cl)c(Cl)c1` (stereo not drawn), the “Ratio IC50” value with Plasmodium falciparum [3] stood at 0.76. For the same compound, the IC50 in the data set on Plasmodium falciparum [4] is 19 µM; in the data set with Plasmodium falciparum [5], 15 µM.

Consider `CCOC(C(=O)Nc1cccc2cccnc12)c1cc(Cl)ccc1Cl` (stereo not drawn), for which the IC50 in the data set on Plasmodium falciparum [4] was 14 µM; with Plasmodium falciparum [5], greater than 27 µM.

On to `CCOC(C(=O)Nc1ccc(Cl)cc1)c1ccc(Cl)cc1` (stereo not drawn), for which the “Ratio IC50” value in the data set on Plasmodium falciparum [3] amounted to 1.5. The IC50 with Plasmodium falciparum [4] is 7.3 µM; in the data set with Plasmodium falciparum [5], 11 µM. In addition, the metabolised at 0.5 h, 25 µM in data set [1] was 0%.

`CCOC(C(=O)Nc1ccc2ccccc2n1)c1ccc(Cl)cc1Cl` (stereo not drawn): the “Ratio IC50” value with Plasmodium falciparum [3] is recorded as 0.88. For the same compound, the values for the concentration for half-maximal inhibition (IC50) with Plasmodium falciparum [4] and with Plasmodium falciparum [5] were 15 µM and 14 µM, respectively.

Turning to `CCOC(C(=O)Nc1cnc2ccccc2c1)c1ccc(Cl)cc1Cl` (stereo not drawn), the “Ratio IC50” value in the data set on Plasmodium falciparum [3] is 2.7. For the same compound, the IC50 in the data set on Plasmodium falciparum [4] was 9.8 µM; in the data set with Plasmodium falciparum [5], 27 µM.

For the compound `CCOC(C(=O)Nc1cc(Cl)ccc1Cl)c1cnc2ccccc2c1` (stereo not drawn), the “Ratio IC50” value in the data set with Plasmodium falciparum [3] stood at 1.1. Moreover, the IC50 in the data set on Plasmodium falciparum [4] and with Plasmodium falciparum [5] was 14 µM in each case.

With `CCOC(C(=O)Nc1ccnc2ccccc12)c1ccc(Cl)c(Cl)c1` (stereo not drawn), the half-life – broadly, how long it takes for the measured level to halve – at 25 µM in data set [2] amounted to 27 min; in data set [6] it was 30 min. In addition, in the data set with Plasmodium falciparum [3], the “Ratio IC50” value was found to be 0.53. Moreover, the half-maximal inhibitory concentration (IC50) in the data set on Plasmodium falciparum [4] was 3.2 µM; in the data set on Plasmodium falciparum [5], 1.7 µM.

Consider `CCOC(C(=O)Nc1cccc2ncccc12)c1cc(Cl)ccc1Cl` (stereo not drawn), for which the “Ratio IC50” value with Plasmodium falciparum [3] stood at 1.4. Moreover, the IC50 in the data set with Plasmodium falciparum [4] was 11 µM; in the data set on Plasmodium falciparum [5], 15 µM.

As to `CCOC(C(=O)Nc1ccc2ncccc2c1)c1ccc(Cl)c(Cl)c1` (stereo not drawn), the IC50 stood at 7.7 µM with Plasmodium falciparum [4] and 9.1 µM with Plasmodium falciparum [5].

Consider `CCOC(C(=O)Nc1ccc2ncccc2c1)c1cc(Cl)ccc1Cl` (stereo not drawn), for which the IC50 with Plasmodium falciparum [4] and with Plasmodium falciparum [5] was greater than 17 µM each time.

`CCOC(C(=O)Nc1cccc2cccnc12)c1ccc(Cl)cc1Cl` (stereo not drawn): the IC50 with Plasmodium falciparum [4] and in the data set on Plasmodium falciparum [5] was greater than 27 µM each time.

Regarding `CCOC(C(=O)Nc1ccc2ccccc2n1)c1cc(Cl)ccc1Cl` (stereo not drawn), the IC50 is 19 µM with Plasmodium falciparum [4] and greater than 27 µM with Plasmodium falciparum [5].

For the compound `CCOC(C(=O)Nc1ccc(Cl)cc1Cl)c1ccnc2ccccc12` (stereo not drawn), the half-life at 25 µM in data set [2] and in data set [6] was greater than 60 min in each case. In the data set on Plasmodium falciparum [3], the “Ratio IC50” value is recorded as 0.26. Further, the IC50 in the data set on Plasmodium falciparum [4] turned out to be 6.9 µM; with Plasmodium falciparum [5] it was 1.8 µM.

As to `CCOC(C(=O)Nc1cnc2ccccc2c1)c1cc(Cl)ccc1Cl` (stereo not drawn), the half-life at 25 µM amounted to 27 min in data set [2] and 9 min in data set [6]. Besides, the “Ratio IC50” value in the data set on Plasmodium falciparum [3] stood at 1.4. Further, the IC50 in the data set on Plasmodium falciparum [4] is 6.7 µM; in the data set on Plasmodium falciparum [5], 9.6 µM.

As to `O=C(/C=C/c1ccnc2ccccc12)c1cc(Cl)ccc1Cl`, the metabolised at 0.5 h, 25 µM in data set [1] stood at 100%.

For `O=C(/C=C/c1ccc(Cl)cc1)c1ccc(Cl)cc1` [4',4-DICHLOROCHALCONE], the “Ratio IC50” value in the data set with Plasmodium falciparum [3] is recorded as 2. For the same compound, the values for the IC50 in the data set on Plasmodium falciparum [4] and with Plasmodium falciparum [5] were 2.6 µM and 5.3 µM, respectively. The metabolised at 0.5 h, 25 µM in data set [1] stood at 85%.
